ChEMBL document CHEMBL4602705, “Discovery of N-Cyano-sulfoximineurea Derivatives as Potent and Orally Bioavailable NLRP3 Inflammasome Inhibitors” (ACS Med Chem Lett, 2020)
pIC50: −log10 of the molar value.

Key:
[1] = target: T1, NACHT, LRR and PYD domains-containing protein 3 (Homo sapiens, UniProt Q96P20); test: Inhibition of NLRP3 inflammasome activation in LPS-primed human THP1 cells assessed as reduction in IL-1beta level preincubated for 1 hr followed by addition of ATP and nigericin further incubated for 1 hrs and measured post ATP addition 1 hr by ELISA method; format: cell-based, THP-1
[2] = AUC in C57/BL6 mouse at 3 mg/kg, po measured up to 24 hrs by LC-MS/MS analysis; format: ADME, organism-based; set-up: dose 3 mg/kg, time < 24 hr, route oral; conditions: in vivo
Outline: (§1)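 Mouse PK, composite design, n = 3 per time point, mean values. Dosed 3 mg/kg po in 1% Tween 80 + 99% (0.5%) methyl cellulose in water; 1 mg/kg iv in 5% NMP + 5% solutol + 90% normal saline for bioavailability reference.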

[3] = Half life in C57/BL6 mouse at 3 mg/kg, po measured up to 24 hrs by LC-MS/MS analysis; format: ADME, organism-based; conditions: in vivo; outline: as §1
[4] = Oral bioavailability in C57/BL6 mouse at 3 mg/kg measured up to 24 hrs by LC-MS/MS analysis; format: ADME, organism-based; conditions: in vivo; outline: as §1
Mus musculus = test: Inhibition of LPS-induced serum IL-1beta production in C57/BL6 mouse at 10 mg/kg, po post-challenge with LPS for 2 hrs followed by ATP-challenge and measured after 30 mins by ELISA method relative to control; format: functional
Outline: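 Acute LPS+ATP challenge model in female C57BL/6 mice, n = 6/group; single oral dose 10 mg/kg in 1% Tween 80 and 99% methyl cellulose (0.5%); IL-1β compared with vehicle control; error bars SEM.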

[5] = target: T1, NACHT, LRR and PYD domains-containing protein 3; test: Inhibition of NLRP3 inflammasome activation in LPS-primed human THP1 cells assessed as reduction in IL-1beta level at 1 uM preincubated for 1 hr followed by addition of ATP and nigericin further incubated for 1 hrs and measured post ATP addition 1 hr by ELISA method relative to control; format: cell-based; conditions: THP-1

T1 sequence (Q96P20 whole entry, the tested form may be a part): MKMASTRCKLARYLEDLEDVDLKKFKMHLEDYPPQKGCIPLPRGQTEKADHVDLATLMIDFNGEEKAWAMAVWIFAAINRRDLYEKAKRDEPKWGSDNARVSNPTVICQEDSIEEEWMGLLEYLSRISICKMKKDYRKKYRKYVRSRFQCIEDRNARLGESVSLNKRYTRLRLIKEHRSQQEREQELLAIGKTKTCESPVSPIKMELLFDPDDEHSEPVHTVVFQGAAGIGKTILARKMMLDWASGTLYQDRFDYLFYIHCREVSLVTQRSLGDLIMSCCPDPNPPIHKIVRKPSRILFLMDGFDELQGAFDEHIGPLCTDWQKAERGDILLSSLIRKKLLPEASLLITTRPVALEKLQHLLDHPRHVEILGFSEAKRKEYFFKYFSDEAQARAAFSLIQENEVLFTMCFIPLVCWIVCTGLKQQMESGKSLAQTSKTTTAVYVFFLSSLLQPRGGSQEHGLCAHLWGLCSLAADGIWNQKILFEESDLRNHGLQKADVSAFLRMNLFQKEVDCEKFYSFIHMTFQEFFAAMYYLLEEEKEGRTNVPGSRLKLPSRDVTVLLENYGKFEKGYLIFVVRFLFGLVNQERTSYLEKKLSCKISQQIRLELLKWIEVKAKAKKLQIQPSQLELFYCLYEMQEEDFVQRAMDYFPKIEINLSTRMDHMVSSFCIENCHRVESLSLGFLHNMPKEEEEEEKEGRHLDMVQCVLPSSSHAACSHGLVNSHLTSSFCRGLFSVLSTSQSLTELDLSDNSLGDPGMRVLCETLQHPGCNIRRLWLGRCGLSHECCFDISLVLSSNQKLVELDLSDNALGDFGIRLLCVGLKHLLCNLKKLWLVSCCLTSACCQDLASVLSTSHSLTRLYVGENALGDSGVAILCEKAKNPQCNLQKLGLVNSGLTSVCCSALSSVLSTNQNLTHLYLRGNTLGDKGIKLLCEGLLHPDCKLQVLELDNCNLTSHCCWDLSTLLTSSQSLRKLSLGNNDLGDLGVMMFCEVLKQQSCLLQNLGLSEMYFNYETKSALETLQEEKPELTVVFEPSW

In the case of Cc1ccc(S(=O)(=NC(N)=O)NC(=O)Nc2c3c(cc4c2CCC4)CCC3)cc1 (stereo unspecified), the pIC50 [1] was under 6.00.
CCOC(=O)N=S(=O)(NC(=O)Nc1c2c(cc3c1CCC3)CCC2)c1ccc(C)cc1 (stereo unspecified) showed a pIC50 [1] of under 6.00.
Compound Cc1ccc(S(=O)(=NC#N)NC(=O)Nc2c3c(cc4c2CCC4)CCC3)cc1 (stereo unspecified) has an AUC at 24 h [2] of 4200 ng·h/mL, a half-life [3] of 2.91 h and a bioavailability [4] of 56%. It also gave an inhibition in vivo at 10 mg/kg (Mus musculus) of 44%.
With Cc1ccc(S(=O)(=O)NC(=O)C(O)c2c3c(cc4c2CCC4)CCC3)cc1 (stereo unspecified) the pIC50 [1] was under 6.00.
With Cc1ccc(S(=O)(=O)N/C(=N\C#N)Nc2c3c(cc4c2CCC4)CCC3)cc1 the pIC50 [1] was under 6.00.
With O=C(Nc1c2c(cc3c1CCC3)CCC2)NC(c1ccccc1)C(F)(F)F (stereo unspecified) the pIC50 [1] was under 6.00 and the inhibition [5] was under 50%.
Cc1ccc(S(=O)(=O)NC(=O)Cc2c3c(cc4c2CCC4)CCC3)cc1 showed a pIC50 [1] of under 6.00.
N#CC(NC(=O)Nc1c2c(cc3c1CCC3)CCC2)c1ccccc1 (stereo unspecified) gave a pIC50 [1] of under 6.00 and an inhibition [5] of under 50%.
For Cc1ccc(S(=O)(=O)NC(=O)C(=O)c2c3c(cc4c2CCC4)CCC3)cc1, the pIC50 [1] was under 6.00.
In the case of N#CN=S(=O)(NC(=O)Nc1c2c(cc3c1CCC3)CCC2)c1cccnc1 (stereo unspecified), the AUC at 24 h [2] was 1280 ng·h/mL, the half-life [3] was 1.66 h and the bioavailability [4] was 24%.
Work on Cc1ccc(S(=O)(=Nc2ccc(F)cc2)NC(=O)Nc2c3c(cc4c2CCC4)CCC3)cc1 (stereo unspecified) yielded a pIC50 [1] of under 6.00.
Compound Cc1ccc(S(=O)(=NCC(F)(F)F)NC(=O)Nc2c3c(cc4c2CCC4)CCC3)cc1 (stereo unspecified) has a pIC50 [1] of under 6.00.
For N#CN=S(=O)(NC(=O)Nc1c2c(cc3c1CCC3)CCC2)c1ccc(C#N)cc1 (stereo unspecified), the AUC at 24 h [2] was 800 ng·h/mL, the half-life [3] was 1.03 h and the bioavailability [4] was 27%.
With CC(=O)N=S(=O)(NC(=O)Nc1c2c(cc3c1CCC3)CCC2)c1ccc(C)cc1 (stereo unspecified) the pIC50 [1] was under 6.00.
Cc1ccc(S(=O)(=O)NS(=O)(=O)Nc2c3c(cc4c2CCC4)CCC3)cc1 showed a pIC50 [1] of under 6.00.
CON=S(=O)(NC(=O)Nc1c2c(cc3c1CCC3)CCC2)c1ccc(C)cc1 (stereo unspecified) showed a pIC50 [1] of under 6.00.
Work on Cc1ccc(S(=O)(=NC#N)NC(=O)Nc2c3c(cc4c2CCC4)CCC3)cc1F (stereo unspecified) yielded an AUC at 24 h [2] of 3200 ng·h/mL, a half-life [3] of 2.38 h and a bioavailability [4] of 59%. It also gave an inhibition in vivo at 10 mg/kg (Mus musculus) of 50%.
In the case of Cc1ccc(S(=O)(=O)Nc2c(Nc3c4c(cc5c3CCC5)CCC4)c(=O)c2=O)cc1, the pIC50 [1] was under 6.00.
Work on N#CN=S(=O)(NC(=O)Nc1c2c(cc3c1CCC3)CCC2)c1cccc(C#N)c1 (stereo unspecified) yielded an AUC at 24 h [2] of 1200 ng·h/mL, a half-life [3] of 1.13 h and a bioavailability [4] of 40%.
O=C(Nc1c2c(cc3c1CCC3)CCC2)NC1(c2ccccc2)COC1 gave a pIC50 [1] of under 6.00.
Compound Cc1ccc(S(=O)(=Nc2ccn[nH]2)NC(=O)Nc2c3c(cc4c2CCC4)CCC3)cc1 (stereo unspecified) has a pIC50 [1] of under 6.00.
N#CN=S(=O)(NC(=O)Nc1c2c(cc3c1CCC3)CCC2)c1ccccn1 (stereo unspecified) gave an AUC at 24 h [2] of 8200 ng·h/mL, a half-life [3] of 5.2 h and a bioavailability [4] of 97%. For the same compound, the inhibition in vivo at 10 mg/kg (Mus musculus) was 57%.
With CN=S(=O)(NC(=O)Nc1c2c(cc3c1CCC3)CCC2)c1ccc(C)cc1 (stereo unspecified) the pIC50 [1] was under 6.00.
For Cc1ccc(S(=O)(=O)NC(=O)C(=O)Nc2c3c(cc4c2CCC4)CCC3)cc1, the pIC50 [1] was under 6.00.
